This is an account of results in ChEMBL document CHEMBL3124870, “Discovery and characterization of potent thiazoles versus methicillin- and vancomycin-resistant Staphylococcus aureus” (J Med Chem, 2014).

In general, MIC refers to the smallest concentration in the dilution series that meets the test's criterion for growth inhibition.

Converted amounts (≈) assume the structure as drawn.

Series [1] relates to Staphylococcus aureus. Kind of series: Antibacterial activity against vancomycin-resistant Staphylococcus aureus assessed as inhibition of visible growth by broth microdilution method. It is filed as functional. A general note: Broth dilution looks for growth in wells or tubes with falling amounts of substance.
Series [2] concerns Staphylococcus aureus. Kind of series: Antibacterial activity against methicillin-resistant Staphylococcus aureus USA1100 assessed as inhibition of visible growth by broth microdilution method. It counts as functional.
The test system of series [3] is Staphylococcus aureus. Kind of series: Antibacterial activity against methicillin-resistant Staphylococcus aureus USA1000 assessed as inhibition of visible growth by broth microdilution method. It counts as functional.
Series [4] has as its system Staphylococcus aureus. Kind of series: Antibacterial activity against methicillin-resistant Staphylococcus aureus USA800 assessed as inhibition of visible growth by broth microdilution method. It counts as functional.
The test system of series [5] is Staphylococcus aureus. The series is described as follows: Antibacterial activity against methicillin-resistant Staphylococcus aureus USA700 assessed as inhibition of visible growth by broth microdilution method. It is filed as functional.
In series [6] the test system is Staphylococcus aureus. The series is described as follows: Antibacterial activity against methicillin-resistant Staphylococcus aureus USA500 assessed as inhibition of visible growth by broth microdilution method. It counts as functional.
Series [7] has as its system Staphylococcus aureus. Kind of series: Antibacterial activity against methicillin-resistant Staphylococcus aureus USA300 assessed as inhibition of visible growth by broth microdilution method. It is filed as functional.
In series [8] the test system is Staphylococcus aureus. Kind of series: Antibacterial activity against methicillin-resistant Staphylococcus aureus USA200 assessed as inhibition of visible growth by broth microdilution method. It is filed as functional.
Series [9] relates to Staphylococcus aureus. Kind of series: Antibacterial activity against methicillin-resistant Staphylococcus aureus USA100 assessed as inhibition of visible growth by broth microdilution method. It is filed as functional.
The test system of series [10] is Staphylococcus aureus. The series is described as follows: Antibacterial activity against methicillin-resistant Staphylococcus aureus NRS194 assessed as inhibition of visible growth by broth microdilution method. It counts as functional.
For series [11], the system named is Staphylococcus aureus. The series is described as follows: Antibacterial activity against methicillin-resistant Staphylococcus aureus USA400 assessed as inhibition of visible growth by broth microdilution method. It is filed as functional.
The subject of series [12] is Staphylococcus aureus. Kind of series: Antibacterial activity against methicillin-resistant Staphylococcus aureus NRS119 assessed as inhibition of visible growth by broth microdilution method. It is filed as functional.
Series [13] deals with Staphylococcus aureus. The series is described as follows: Antibacterial activity against methicillin-resistant Staphylococcus aureus NRS108 assessed as inhibition of visible growth by broth microdilution method. It counts as functional.
Series [14] concerns Staphylococcus aureus. The series is described as follows: Antibacterial activity against methicillin-resistant Staphylococcus aureus NRS107 assessed as inhibition of visible growth by broth microdilution method. It is filed as functional.
Series [15] deals with Staphylococcus aureus. Kind of series: Antibacterial activity against vancomycin-intermediate Staphylococcus aureus LIM 3 assessed as inhibition of visible growth by broth microdilution method. It is filed as functional.
Series [16] concerns Staphylococcus aureus. Kind of series: Antibacterial activity against vancomycin-intermediate Staphylococcus aureus HIP07256 assessed as inhibition of visible growth by broth microdilution method. It counts as functional.
Series [17] concerns Staphylococcus aureus. The series is described as follows: Antibacterial activity against vancomycin-intermediate Staphylococcus aureus ATCC 700699 assessed as inhibition of visible growth by broth microdilution method. It is filed as functional.
Series [18] concerns Staphylococcus aureus. The series is described as follows: Antibacterial activity against methicillin-resistant Staphylococcus aureus ATCC 43300 assessed as inhibition of visible growth by broth microdilution method. It is filed as functional.
Another series deals with HeLa. Kind of series: Cytotoxicity against human HeLa cells assessed as cell viability at 11 ug/ml by MTS assay. It is filed as cell-based. In general terms: Tetrazolium assays rely on reduction of a dye to a coloured formazan, in cell work by metabolically active cells.
Series [19] concerns Staphylococcus aureus. Kind of series: Bactericidal activity against methicillin-resistant Staphylococcus aureus USA300 assessed as time required to complete elimination of bacteria by 3-log10 by time-kill assay. It counts as functional. The gist of the method: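 Viable counts (CFU) followed over a 12-hour window; endpoint is a 3-log10 fall in CFU.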

Take `C/C(=N\NC(=N)N)c1sc(-c2ccc(-c3ccccc3)cc2)nc1C`: the MIC is 0.6 µg/mL (≈ 1.72 µM) with Staphylococcus aureus [1]; 0.6 µg/mL (≈ 1.72 µM) in the series on Staphylococcus aureus [2]; 0.8 µg/mL (≈ 2.29 µM) in the series with Staphylococcus aureus [3]; 1.2 µg/mL (≈ 3.43 µM) with Staphylococcus aureus [4]; 0.8 µg/mL (≈ 2.29 µM) in the series on Staphylococcus aureus [5]; 1.6 µg/mL (≈ 4.58 µM) with Staphylococcus aureus [6]. The MIC in the series with Staphylococcus aureus [7] was determined as 1 µg/mL (≈ 2.86 µM); with Staphylococcus aureus [8] it was 0.6 µg/mL (≈ 1.72 µM); in the series with Staphylococcus aureus [9] it was 2 µg/mL (≈ 5.72 µM); in the series with Staphylococcus aureus [10], 1.4 µg/mL (≈ 4.01 µM); with Staphylococcus aureus [11], 0.8 µg/mL (≈ 2.29 µM); in the series with Staphylococcus aureus [12] it was 0.6 µg/mL (≈ 1.72 µM). Besides, the MIC in the series with Staphylococcus aureus [13] is 2 µg/mL (≈ 5.72 µM); with Staphylococcus aureus [14], 1.2 µg/mL (≈ 3.43 µM); in the series on Staphylococcus aureus [15], 0.6 µg/mL (≈ 1.72 µM); in the series with Staphylococcus aureus [16], 0.5 µg/mL (≈ 1.43 µM); with Staphylococcus aureus [17], 0.6 µg/mL (≈ 1.72 µM); in the series with Staphylococcus aureus [18], 0.6 µg/mL (≈ 1.72 µM). Moreover, the Activity entry in the series on HeLa is “Non-toxic”.

Take `CCCc1ccc(-c2nc(C)c(/C(C)=N/NC(=N)N)s2)cc1`: the MIC was found to be 1.2 µg/mL (≈ 3.8 µM) in the series on Staphylococcus aureus [1]; 1.6 µg/mL (≈ 5.07 µM) in the series with Staphylococcus aureus [2]; 1.6 µg/mL (≈ 5.07 µM) in the series on Staphylococcus aureus [3]; 1.9 µg/mL (≈ 6.02 µM) in the series on Staphylococcus aureus [4]; 1.2 µg/mL (≈ 3.8 µM) with Staphylococcus aureus [5]; 1.9 µg/mL (≈ 6.02 µM) with Staphylococcus aureus [6]. For the same molecule, the MIC in the series with Staphylococcus aureus [7] worked out at 1.2 µg/mL (≈ 3.8 µM); in the series on Staphylococcus aureus [8], 1.9 µg/mL (≈ 6.02 µM); in the series on Staphylococcus aureus [9], 1.6 µg/mL (≈ 5.07 µM); in the series with Staphylococcus aureus [10] it was 1.9 µg/mL (≈ 6.02 µM); in the series on Staphylococcus aureus [11], 1.2 µg/mL (≈ 3.8 µM); in the series on Staphylococcus aureus [12], 1.9 µg/mL (≈ 6.02 µM). Also, the MIC with Staphylococcus aureus [13] came out at 1.2 µg/mL (≈ 3.8 µM); in the series on Staphylococcus aureus [14], 1.2 µg/mL (≈ 3.8 µM); in the series with Staphylococcus aureus [15], 1.6 µg/mL (≈ 5.07 µM); in the series on Staphylococcus aureus [16], 1.9 µg/mL (≈ 6.02 µM); in the series on Staphylococcus aureus [17], 1.9 µg/mL (≈ 6.02 µM); in the series with Staphylococcus aureus [18] it was 1.2 µg/mL (≈ 3.8 µM). Besides, the Activity result in the series on HeLa was “Non-toxic”.

As to `CCCCCc1ccc(-c2nc(C)c(/C(C)=N/NC(=N)N)s2)cc1`, the MIC is 0.7 µg/mL (≈ 2.04 µM) in the series with Staphylococcus aureus [4]; 0.9 µg/mL (≈ 2.62 µM) in the series on Staphylococcus aureus [5]; 1.1 µg/mL (≈ 3.2 µM) in the series with Staphylococcus aureus [10]; 0.9 µg/mL (≈ 2.62 µM) in the series on Staphylococcus aureus [11]; 0.9 µg/mL (≈ 2.62 µM) with Staphylococcus aureus [12]; 0.9 µg/mL (≈ 2.62 µM) in the series with Staphylococcus aureus [13]. For the same molecule, the MIC in the series on Staphylococcus aureus [14] is 0.5 µg/mL (≈ 1.46 µM); with Staphylococcus aureus [16], 0.7 µg/mL (≈ 2.04 µM); with Staphylococcus aureus [18], 0.8 µg/mL (≈ 2.33 µM). Further, the Activity result in the series with HeLa is “Non-toxic”. For the same molecule, the Time with Staphylococcus aureus [19] amounted to 2 h.

Regarding `CCCCCCCc1ccc(-c2nc(C)c(/C(C)=N/NC(=N)N)s2)cc1`, the MIC in the series with Staphylococcus aureus [1] was 1.5 µg/mL (≈ 4.04 µM); in the series with Staphylococcus aureus [2] it was 1.5 µg/mL (≈ 4.04 µM); in the series on Staphylococcus aureus [3], 2.5 µg/mL (≈ 6.73 µM); in the series with Staphylococcus aureus [4], 1.5 µg/mL (≈ 4.04 µM); in the series on Staphylococcus aureus [5], 4 µg/mL (≈ 10.8 µM); with Staphylococcus aureus [6], 3 µg/mL (≈ 8.07 µM). Besides, the MIC stood at 2.5 µg/mL (≈ 6.73 µM) with Staphylococcus aureus [7]; 1.2 µg/mL (≈ 3.23 µM) with Staphylococcus aureus [8]; 3 µg/mL (≈ 8.07 µM) in the series with Staphylococcus aureus [9]; 3 µg/mL (≈ 8.07 µM) in the series with Staphylococcus aureus [10]; 1.5 µg/mL (≈ 4.04 µM) in the series with Staphylococcus aureus [11]; 1.5 µg/mL (≈ 4.04 µM) with Staphylococcus aureus [12]. Also, the MIC in the series with Staphylococcus aureus [13] amounted to 3 µg/mL (≈ 8.07 µM); with Staphylococcus aureus [14] it was 1 µg/mL (≈ 2.69 µM); in the series with Staphylococcus aureus [15] it was 0.7 µg/mL (≈ 1.88 µM); in the series on Staphylococcus aureus [16], 1.5 µg/mL (≈ 4.04 µM); with Staphylococcus aureus [17], 0.7 µg/mL (≈ 1.88 µM); in the series with Staphylococcus aureus [18] it was 3 µg/mL (≈ 8.07 µM). In addition, in the series with HeLa, the Activity entry is on record as “Non-toxic”.

Consider `CCCCCCCCCc1ccc(-c2nc(C)c(/C(C)=N/NC(=N)N)s2)cc1`, for which the MIC turned out to be 1.8 µg/mL (≈ 4.5 µM) with Staphylococcus aureus [4]; 1.8 µg/mL (≈ 4.5 µM) in the series with Staphylococcus aureus [5]; 3.7 µg/mL (≈ 9.26 µM) in the series on Staphylococcus aureus [6]; 4.4 µg/mL (≈ 11 µM) in the series on Staphylococcus aureus [10]; 4.4 µg/mL (≈ 11 µM) in the series on Staphylococcus aureus [11]; 2.2 µg/mL (≈ 5.51 µM) with Staphylococcus aureus [12]. For the same molecule, the MIC with Staphylococcus aureus [13] was found to be 4.4 µg/mL (≈ 11 µM); in the series on Staphylococcus aureus [14] it was 1.1 µg/mL (≈ 2.75 µM); with Staphylococcus aureus [15] it was 1.1 µg/mL (≈ 2.75 µM); in the series with Staphylococcus aureus [16], 2.9 µg/mL (≈ 7.26 µM); with Staphylococcus aureus [17], 1.1 µg/mL (≈ 2.75 µM). Further, in the series on HeLa, the Activity entry is “Non-toxic”.
